Laboratory results reported in publication PMC5697680 (Clinical Pharmacology in Drug Development, 2017).

Experiments:
[1] = system: OCT2/MATE renal transporter; settings: results in increased exposure to OCT2 substrates such as metformin; cited from earlier work
[2] = Tolerability assessment; type: in vivo, healthy adults
Method in brief: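 Healthy adults (18-65 years) got five single oral 20 mg doses of test compound (granule suspension or dispersible tablet in low- or high-mineral water, immediate or after 30-minute hold). Dosing followed a Latin square, fasted in the morning, with at least 7 days' washout. AEs and SAEs were recorded from first dose to follow-up at least 7 days post-dose, along with labs, vital signs, ECG and physical exams. Results were summarized as subject numbers and percentages.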

[3] = cited from earlier work

SMILES: C[C@@H]1CCO[C@H]2Cn3cc(C(=O)NCc4ccc(F)cc4F)c(=O)c(O)c3C(=O)N12 [DTG, Dolutegravir]
- effect on OCT2/MATE renal transporter [1]: inhibition
- AEs reported, number of subjects ([2]; 15 participants, all five single 20 mg treatments): 9 subjects
- SAEs, AEs leading to withdrawal, or deaths ([2]; 15 participants, all treatments): No SAEs
- drug‐related AEs (nausea, mild), number of subjects ([2]; two reports of nausea in one subject, resolved on the same day): 1 n
- reduction of DTG exposure by magnesium‐ and aluminum‐containing antacid ([3]; concomitant administration): 70%
- reduction of DTG plasma exposure by calcium supplement ([3]; fasting conditions): 39%
- reduction of DTG plasma exposure by iron supplement ([3]; fasting conditions): 54%
